According to ChEMBL document CHEMBL3272255, “Substituted alpah-methylbenzyl and tricyclic arylalkyl lactamimides as inhibitors of blood platelet aggregation” (J Med Chem, 1976):

Key:
[1] = tested on: Cavia porcellus; test: Antiplatelet activity in guinea pig assessed as inhibition of 0.45 ug/ml ADP-induced platelet aggregation measured as area between aggregation curve and baseline transmittance at 30 mg/kg, po for 4 days measured at 2 hrs post last dose by aggregometric analysis relative to control; format: functional
Outline: (§1)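 Guinea pigs were dosed by stomach tube at the stated dose daily for 4 days, with an untreated control group kept in parallel. Blood was taken by heart puncture 2 h after the last dose, and citrated PRP was isolated and adjusted. ADP was added in vitro. Total response was the area between the aggregation curve and baseline transmittance over 5 min, measured by planimeter. Percent inhibition came from group-average total response, treated vs control.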

[2] = tested on: Cavia porcellus; test: Antiplatelet activity in guinea pig assessed as inhibition of 0.8 ug/ml ADP-induced platelet aggregation measured as change in light transmittance at 100 mg/kg, po for 1 day by aggregometric analysis relative to control; format: functional; settings: 24 h
[3] = tested on: Cavia porcellus; test: Toxicity in guinea pig assessed as mortality at 300 mg/kg, po measured after third dose; format: organism-based; design: dose 300 mg/kg, route oral; settings: in vivo
[4] = tested on: Cavia porcellus; test: Antiplatelet activity in guinea pig assessed as inhibition of 0.35 ug/ml ADP-induced platelet aggregation measured as change in light transmittance at 30 mg/kg, po for 4 days measured at 2 hrs post last dose by aggregometric analysis relative to control; format: functional
Outline: (§2)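 Dosing was oral by stomach tube for 4 days, alongside an untreated control group. Blood was drawn by heart puncture 2 h after the final dose, then citrated PRP was isolated and adjusted for aggregometry. ADP was added in vitro at the stated concentration. The read-out was the maximum increase in light transmittance (ΔT); group means were compared, treated vs control.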

[5] = tested on: Cavia porcellus; test: Antiplatelet activity in guinea pig assessed as inhibition of 0.45 ug/ml ADP-induced platelet aggregation measured as area between aggregation curve and baseline transmittance at 100 mg/kg, po for 1 day by aggregometric analysis relative to control; format: functional; settings: 24 h
[6] = Antiplatelet activity in human platelet rich plasma assessed as inhibition of ADP-induced platelet aggregation at 10 ug/ml after 20 mins by aggregometric analysis relative to control; format: functional
Outline: (§3)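 Human blood came from fasting donors who had taken no drugs for 5 days. It was citrated 1:9 with 3.8% sodium citrate. PRP was prepared at 100g for 10 min and PPP at 1500g for 15 min, and PRP was diluted with autologous PPP to 400000 platelets/mm³. Compound or saline control was incubated 20 min at 37°, then ADP was added at 2 μg/ml final. Percent inhibition was calculated from maximal ΔT, test vs control.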

[7] = Antiplatelet activity in human platelet rich plasma assessed as platelet factor-3 release at 300 ug/ml after 20 mins relative to control
[8] = tested on: Cavia porcellus; test: Antiplatelet activity in guinea pig assessed as inhibition of 0.45 ug/ml ADP-induced platelet aggregation measured as change in light transmittance at 30 mg/kg, po for 4 days measured at 2 hrs post last dose by aggregometric analysis relative to control; format: functional; outline: as §2
[9] = tested on: Cavia porcellus; test: Antiplatelet activity in guinea pig assessed as inhibition of 0.35 ug/ml ADP-induced platelet aggregation measured as area between aggregation curve and baseline transmittance at 30 mg/kg, po for 4 days measured at 2 hrs post last dose by aggregometric analysis relative to control; format: functional; outline: as §1
[10] = tested on: Cavia porcellus; test: Antiplatelet activity in guinea pig assessed as inhibition of 0.25 ug/ml ADP-induced platelet aggregation measured as change in light transmittance at 30 mg/kg, po for 4 days measured at 2 hrs post last dose by aggregometric analysis relative to control; format: functional; outline: as §2
[11] = tested on: Cavia porcellus; test: Antiplatelet activity in guinea pig assessed as inhibition of 0.45 ug/ml ADP-induced platelet aggregation measured as area between aggregation curve and baseline transmittance at 100 mg/kg, po for 4 days measured at 2 hrs post last dose by aggregometric analysis relative to control; format: functional; outline: as §1
[12] = tested on: Cavia porcellus; test: Antiplatelet activity in guinea pig assessed as inhibition of 0.8 ug/ml ADP-induced platelet aggregation measured as area between aggregation curve and baseline transmittance at 30 mg/kg, po for 4 days measured at 2 hrs post last dose by aggregometric analysis relative to control; format: functional; outline: as §1
[13] = Antiplatelet activity in human platelet rich plasma assessed as inhibition of ADP-induced platelet aggregation at 100 ug/ml after 20 mins by aggregometric analysis relative to control; format: functional; outline: as §3
[14] = tested on: Cavia porcellus; test: Antiplatelet activity in guinea pig assessed as inhibition of 0.8 ug/ml ADP-induced platelet aggregation measured as change in light transmittance at 100 mg/kg, po for 4 days measured at 2 hrs post last dose by aggregometric analysis relative to control; format: functional; outline: as §2
[15] = tested on: Cavia porcellus; test: Antiplatelet activity in guinea pig assessed as inhibition of 0.8 ug/ml ADP-induced platelet aggregation measured as change in light transmittance at 30 mg/kg, po for 4 days measured at 2 hrs post last dose by aggregometric analysis relative to control; format: functional; outline: as §2
[16] = Antiplatelet activity in human platelet rich plasma assessed as inhibition of ADP-induced platelet aggregation at 30 ug/ml after 20 mins by aggregometric analysis relative to control; format: functional; outline: as §3
[17] = tested on: Cavia porcellus; test: Antiplatelet activity in guinea pig assessed as inhibition of 0.25 ug/ml ADP-induced platelet aggregation measured as area between aggregation curve and baseline transmittance at 30 mg/kg, po for 4 days measured at 2 hrs post last dose by aggregometric analysis relative to control; format: functional; outline: as §1
[18] = tested on: Cavia porcellus; test: Antiplatelet activity in guinea pig assessed as inhibition of 0.8 ug/ml ADP-induced platelet aggregation measured as area between aggregation curve and baseline transmittance at 100 mg/kg, po for 4 days measured at 2 hrs post last dose by aggregometric analysis relative to control; format: functional; outline: as §1
[19] = tested on: Cavia porcellus; test: Antiplatelet activity in guinea pig assessed as 0.45 ug/ml ADP-induced platelet aggregation measured as change in light transmittance at 100 mg/kg, po for 1 day by aggregometric analysis; settings: 24 h
[20] = tested on: Cavia porcellus; test: Antiplatelet activity in guinea pig assessed as 0.45 ug/ml ADP-induced platelet aggregation measured as change in light transmittance at 100 mg/kg, po for 4 days measured at 2 hrs post last dose by aggregometric analysis
[21] = tested on: Cavia porcellus; test: Antiplatelet activity in guinea pig assessed as inhibition of 0.4 ug/ml ADP-induced platelet aggregation measured as area between aggregation curve and baseline transmittance at 10 mg/kg, po for 4 days measured at 2 hrs post last dose by aggregometric analysis relative to control; format: functional; outline: as §1
[22] = tested on: Cavia porcellus; test: Antiplatelet activity in guinea pig assessed as inhibition of 0.8 ug/ml ADP-induced platelet aggregation measured as area between aggregation curve and baseline transmittance at 100 mg/kg, po for 1 day by aggregometric analysis relative to control; format: functional; settings: 24 h
[23] = tested on: Cavia porcellus; test: Antiplatelet activity in guinea pig assessed as inhibition of 0.8 ug/ml ADP-induced platelet aggregation measured as area between aggregation curve and baseline transmittance at 10 mg/kg, po for 4 days measured at 2 hrs post last dose by aggregometric analysis relative to control; format: functional; outline: as §1
[24] = tested on: Cavia porcellus; test: Antiplatelet activity in guinea pig assessed as inhibition of 0.8 ug/ml ADP-induced platelet aggregation measured as change in light transmittance at 10 mg/kg, po for 4 days measured at 2 hrs post last dose by aggregometric analysis relative to control; format: functional; outline: as §2
[25] = tested on: Cavia porcellus; test: Antiplatelet activity in guinea pig assessed as inhibition of 0.4 ug/ml ADP-induced platelet aggregation measured as change in light transmittance at 10 mg/kg, po for 4 days measured at 2 hrs post last dose by aggregometric analysis relative to control; format: functional; outline: as §2

CCCC(C/N=C1/CCCCCN1)(c1ccccc1)c1ccccc1.Cl
inhibition in vivo at 30 mg/kg [1]: 18% | ΔT % at 100 mg/kg [2]: 36% | Activity [3]: Toxic | ΔT % at 30 mg/kg [4]: 24.8% | inhibition in vivo at 100 mg/kg [5]: 13% | inhibition at 10 µg/mL [6]: 1% | %max [7]: 0.13% | ΔT % at 30 mg/kg [8]: 19.7% | inhibition in vivo at 30 mg/kg [9]: 55% | ΔT % at 30 mg/kg [10]: 21.2% | inhibition in vivo at 100 mg/kg [11]: 70% | inhibition in vivo at 30 mg/kg [12]: 14% | inhibition at 100 µg/mL [13]: 100% | ΔT % at 100 mg/kg [14]: 62.7% | ΔT % at 30 mg/kg [15]: 35.3% | inhibition at 30 µg/mL [16]: 57% | inhibition in vivo at 30 mg/kg [17]: 63% | inhibition in vivo at 100 mg/kg [18]: 20% | ΔT % at 100 mg/kg [19]: 21.4% | ΔT % at 100 mg/kg [20]: 34.3% | inhibition in vivo at 10 mg/kg [21]: 21% | inhibition in vivo at 100 mg/kg [22]: 12% | inhibition in vivo at 10 mg/kg [23]: 26% | ΔT % at 10 mg/kg [24]: 35.2% | ΔT % at 10 mg/kg [25]: 14.6%
